The source made the active and inactive calls. The calls are words filed in the database; no cut-off is given here.
How the values were obtained:
[1] = molecular target: T1, Histone deacetylase (Homo sapiens) (UniProt Q13547+O15379+Q9UBN7+Q92769+Q9UQL6+Q8WUI4+Q9BY41+Q96DB2+P56524+Q9UKV0+Q969S8); assay: Inhibition of HDAC in human HeLa cell extract at 100 uM after 15 mins by fluorescence assay; type: protein assay
[2] = Cytotoxicity against human HepG2 cells assessed as cell viability at 15 uM after 72 hrs by Celltitre-glo assay; type: cell-based; settings: read-out: Activity
[3] = Cytotoxicity against human MCF7 cells assessed as cell viability at 15 uM after 72 hrs by Celltitre-glo assay; type: cell-based; settings: read-out: Activity
[4] = molecular target: T2, Retinoic acid receptor beta (Homo sapiens) (UniProt P10826); assay: Inhibition of RAR-beta (unknown origin) assessed as change in DNA methylation
T2 sequence (whole entry): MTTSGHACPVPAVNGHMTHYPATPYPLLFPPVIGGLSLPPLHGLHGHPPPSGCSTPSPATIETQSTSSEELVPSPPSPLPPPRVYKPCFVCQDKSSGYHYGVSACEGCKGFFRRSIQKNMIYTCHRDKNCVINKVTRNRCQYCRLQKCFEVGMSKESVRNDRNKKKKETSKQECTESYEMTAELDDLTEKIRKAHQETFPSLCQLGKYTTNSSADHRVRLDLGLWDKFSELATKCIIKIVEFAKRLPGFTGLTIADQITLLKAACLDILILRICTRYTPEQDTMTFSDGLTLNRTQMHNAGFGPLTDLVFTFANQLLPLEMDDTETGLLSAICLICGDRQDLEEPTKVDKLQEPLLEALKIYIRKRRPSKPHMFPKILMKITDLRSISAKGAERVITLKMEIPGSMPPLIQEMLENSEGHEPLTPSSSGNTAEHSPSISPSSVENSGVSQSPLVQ
How it was run: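 DNA methylation changes assessed by specific PCR for RARb.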

[5] = molecular target: T3, NAD-dependent protein deacetylase sirtuin-2 (Homo sapiens) (UniProt Q8IXJ6); assay: Modulation of sirtuin 2 (unknown origin) by thermal shift assay
T3 sequence (whole entry): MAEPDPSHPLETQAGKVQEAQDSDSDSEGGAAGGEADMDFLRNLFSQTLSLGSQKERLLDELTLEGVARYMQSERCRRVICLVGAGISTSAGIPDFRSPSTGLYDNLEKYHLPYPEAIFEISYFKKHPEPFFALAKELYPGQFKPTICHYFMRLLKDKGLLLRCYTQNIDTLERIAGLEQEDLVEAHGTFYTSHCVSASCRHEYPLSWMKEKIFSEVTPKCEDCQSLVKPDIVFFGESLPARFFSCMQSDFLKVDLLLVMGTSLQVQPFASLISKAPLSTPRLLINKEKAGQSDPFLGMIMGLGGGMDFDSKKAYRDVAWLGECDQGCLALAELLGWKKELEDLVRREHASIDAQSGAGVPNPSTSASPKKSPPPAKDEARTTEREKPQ
How it was run: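 Sirtuin 2 modulation tested by thermal shift assay.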

[6] = Cytotoxicity against human MeT-5A cells after 16 hrs by luciferase reporter gene assay; type: cell-based
[7] = molecular target: T1, Histone deacetylase (Homo sapiens); assay: Inhibition of HDAC in human MeT-5A cells assessed as hisone H3 acetylation after 16 hrs by BRET assay; type: cell-based
How it was run: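 MeT-5A cells transfected with phRluc-C1-BrD and pEYFP-C1 histone H3, then exposed 16 h to increasing doses; BRET signal read as measure of histone H3 acetylation (rise in signal = more acetylation). SAHA used as positive control. Means ± SEM of three independent experiments.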

[8] = molecular target: Histone deacetylase 1 (Homo sapiens, UniProt Q13547); assay: Inhibition of HDAC1 (unknown origin) after 15 mins by fluorescence assay
Chain of Histone deacetylase 1 (Q13547 whole entry): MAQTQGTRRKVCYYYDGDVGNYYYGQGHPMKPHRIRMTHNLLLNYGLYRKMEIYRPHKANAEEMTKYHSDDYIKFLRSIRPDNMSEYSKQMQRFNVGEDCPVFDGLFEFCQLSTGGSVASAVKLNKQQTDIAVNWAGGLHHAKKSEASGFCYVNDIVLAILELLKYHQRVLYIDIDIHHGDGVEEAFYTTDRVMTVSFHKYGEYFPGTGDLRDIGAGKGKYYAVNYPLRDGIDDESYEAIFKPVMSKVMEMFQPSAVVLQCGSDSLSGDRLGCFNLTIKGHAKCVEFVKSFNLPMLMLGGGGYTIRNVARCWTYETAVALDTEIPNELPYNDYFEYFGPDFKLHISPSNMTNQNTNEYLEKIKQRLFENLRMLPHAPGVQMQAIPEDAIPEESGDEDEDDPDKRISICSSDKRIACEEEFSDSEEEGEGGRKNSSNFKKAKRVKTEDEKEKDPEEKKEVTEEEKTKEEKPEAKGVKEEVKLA

[9] = molecular target: Histone deacetylase; assay: Inhibition of HDAC in human HeLa cell extract after 15 mins by fluorescence assay; type: protein assay
[10] = molecular target: T4, Protein deacetylase HDAC6 (Homo sapiens, UniProt Q9UBN7); assay: Inhibition of HDAC6 (unknown origin) after 15 mins by fluorescence assay
T4 sequence (Q9UBN7 whole entry): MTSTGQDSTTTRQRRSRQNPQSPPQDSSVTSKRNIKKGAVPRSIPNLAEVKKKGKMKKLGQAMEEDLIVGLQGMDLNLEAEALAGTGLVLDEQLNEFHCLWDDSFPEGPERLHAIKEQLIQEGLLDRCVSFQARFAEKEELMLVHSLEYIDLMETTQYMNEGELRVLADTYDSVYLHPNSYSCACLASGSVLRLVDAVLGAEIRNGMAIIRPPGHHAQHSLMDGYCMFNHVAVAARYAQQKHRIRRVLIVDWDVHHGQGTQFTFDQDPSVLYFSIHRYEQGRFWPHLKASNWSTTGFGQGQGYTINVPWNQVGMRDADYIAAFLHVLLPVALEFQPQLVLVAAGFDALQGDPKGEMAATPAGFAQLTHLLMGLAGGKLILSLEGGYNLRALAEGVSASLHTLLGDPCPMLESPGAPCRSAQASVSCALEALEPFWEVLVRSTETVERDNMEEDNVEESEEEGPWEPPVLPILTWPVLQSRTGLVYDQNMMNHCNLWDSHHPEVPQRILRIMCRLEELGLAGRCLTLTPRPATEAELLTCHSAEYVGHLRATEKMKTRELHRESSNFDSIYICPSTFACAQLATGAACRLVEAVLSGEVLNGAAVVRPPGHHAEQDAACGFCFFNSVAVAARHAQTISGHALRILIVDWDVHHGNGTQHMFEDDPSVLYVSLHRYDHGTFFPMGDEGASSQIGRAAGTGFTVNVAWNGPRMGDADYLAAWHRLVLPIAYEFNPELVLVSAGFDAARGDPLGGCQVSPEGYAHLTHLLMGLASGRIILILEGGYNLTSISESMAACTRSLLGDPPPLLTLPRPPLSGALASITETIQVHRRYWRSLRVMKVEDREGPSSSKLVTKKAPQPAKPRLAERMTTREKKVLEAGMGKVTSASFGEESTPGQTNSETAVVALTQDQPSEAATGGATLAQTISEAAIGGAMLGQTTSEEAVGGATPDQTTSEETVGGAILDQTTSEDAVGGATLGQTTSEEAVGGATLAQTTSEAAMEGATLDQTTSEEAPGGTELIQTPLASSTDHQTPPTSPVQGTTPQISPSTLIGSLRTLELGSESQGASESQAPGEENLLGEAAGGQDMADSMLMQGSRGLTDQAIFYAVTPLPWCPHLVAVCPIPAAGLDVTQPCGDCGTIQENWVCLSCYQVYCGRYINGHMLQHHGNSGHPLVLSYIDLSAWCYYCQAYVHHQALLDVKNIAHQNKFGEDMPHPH

[11] = molecular target: Histone deacetylase 2 (Homo sapiens, UniProt Q92769); assay: Inhibition of HDAC2 (unknown origin) after 15 mins by fluorescence assay
Chain of Histone deacetylase 2 (Q92769 whole entry): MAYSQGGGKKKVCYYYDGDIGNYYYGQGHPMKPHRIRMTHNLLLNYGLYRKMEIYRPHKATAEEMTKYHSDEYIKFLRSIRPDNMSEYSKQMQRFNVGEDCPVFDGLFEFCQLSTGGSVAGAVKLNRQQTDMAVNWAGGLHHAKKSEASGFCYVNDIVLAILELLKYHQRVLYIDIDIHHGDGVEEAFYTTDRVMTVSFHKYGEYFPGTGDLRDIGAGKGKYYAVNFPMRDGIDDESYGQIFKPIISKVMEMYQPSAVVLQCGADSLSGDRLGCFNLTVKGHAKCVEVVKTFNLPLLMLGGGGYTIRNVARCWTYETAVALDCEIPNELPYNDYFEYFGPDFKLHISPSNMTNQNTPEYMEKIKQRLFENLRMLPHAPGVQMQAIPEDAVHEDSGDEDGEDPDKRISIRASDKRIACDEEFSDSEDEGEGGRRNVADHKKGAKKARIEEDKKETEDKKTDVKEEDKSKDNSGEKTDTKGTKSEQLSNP

Row | Structure (SMILES) | inhibition [1] [%] | inhibition [4] | inhibition [5] | inhibition [7] | IC50 [8] [µM] | IC50 [9] [µM] | IC50 [10] [µM] | IC50 [11] [µM] | viability at 72 h, 15 µM [2] [%] | viability at 72 h, 15 µM [3] [%] | Activity [6]
1 | COc1cc(OC)c2c(c1)O/C(=C\c1ccccc1OC)C2=O | 7 | inactive | inactive |  |  |  |  |  | 104 | 89 | 
2 | COc1ccc(/C=C2\Oc3ccc(Br)cc3C2=O)cc1OC | 14 | inactive | inactive | Dose-dependent effect |  |  |  |  | 93 | 108 | Dose-dependent effect
3 | O=C(/C=C/c1ccc(Cl)cc1)c1ccccc1O | 0 | inactive | inactive |  |  |  |  |  | 62 | 90 | 
4 | O=C1/C(=C/c2ccc(O)c(O)c2)Oc2cc(O)cc(O)c21 [AUREUSIDIN] | 100 | inactive | inactive | Dose-dependent effect | 38 | 18.5 | 48.5 | 38.9 | 116 | 102 | Dose-dependent effect
5 | Cc1ccc(/C=C/C(=O)c2ccccc2O)cc1 | 0 | inactive | inactive |  |  |  |  |  | 120 | 96 | 
6 | COc1cc(OC)c2c(c1)O/C(=C\c1ccccc1Cl)C2=O | 46 | inactive | inactive |  |  |  |  |  | 80 | 72 | 
7 | COc1ccc(/C=C2\Oc3cc(OC)cc(OC)c3C2=O)cc1 [4,4',6-TRIMETHOXY-AURONE] | 20 | inactive | inactive |  |  |  |  |  | 119 | 10 | 
8 | COc1cc(OC)c2c(c1)O/C(=C\c1ccccc1)C2=O | 27 | inactive | inactive |  |  |  |  |  | 9 | 73 | 
9 | COCOc1cc(OCOC)c2c(c1)O/C(=C\c1ccc(OCOC)c(OCOC)c1)C2=O | 75 | inactive | inactive |  |  | 40 |  |  | 7 | 21 | 
10 | O=C(O)c1ccc(/C=C2\Oc3ccc(Cl)cc3C2=O)cc1 | 30 | inactive | inactive |  |  |  |  |  | 86 | 109 | 

The next lines start with results.

Row | inhibition [1] [%] | inhibition [4] | inhibition [5] | inhibition [7] | IC50 [8] [µM] | IC50 [9] [µM] | IC50 [10] [µM] | IC50 [11] [µM] | Structure (SMILES) | viability at 72 h, 15 µM [2] [%] | viability at 72 h, 15 µM [3] [%] | Activity [6]
11 | 13 | inactive | inactive |  |  |  |  |  | O=C1/C(=C/c2ccc(Cl)cc2)Oc2ccccc21 | 110 | 85 | 
12 | 6 | inactive | inactive |  |  |  |  |  | COc1cccc(/C=C2\Oc3ccc(Cl)cc3C2=O)c1OC | 99 | 115 | 
13 | 100 | inactive | inactive | Dose-dependent effect | 129 | 12.6 | 136 | 100 | O=C1/C(=C/c2ccc(O)cc2)Oc2ccccc21 | 100 | 79 | Dose-dependent effect
14 | 51 | inactive | inactive | Dose-dependent effect |  | 71 |  |  | COc1ccc(/C=C2\Oc3ccccc3C2=O)cc1OC [3',4'-DIMETHOXY-AURONE] | 114 | 91 | Dose-dependent effect
15 | 12 | inactive | inactive |  |  |  |  |  | COc1cccc(/C=C2\Oc3ccccc3C2=O)c1OC | 104 | 94 | 
16 | 5 | inactive | inactive |  |  |  |  |  | Cc1ccc(/C=C2\Oc3ccccc3C2=O)cc1 | 35 | 86 | 
17 | 28 | inactive | inactive |  |  |  |  |  | O=C(O)c1ccc(/C=C2\Oc3ccccc3C2=O)cc1 | 73 | 105 | 
18 | 98 | inactive | inactive | Dose-dependent effect | 21 | 18.6 | 26.9 | 16.4 | O=C1/C(=C/c2cccc(O)c2O)Oc2ccccc21 | 113 | 109 | Dose-dependent effect
19 | 7 | inactive | inactive |  |  |  |  |  | COc1ccccc1/C=C1\Oc2ccccc2C1=O [(Z)-2'-METHOXYAURONE] | 103 | 88 | 
20 | 1 | inactive | inactive |  |  |  |  |  | COc1cccc(/C=C2\Oc3ccccc3C2=O)c1 [3'-METHOXY-AURONE] | 101 | 89 | 
21 | 100 | inactive | inactive | Dose-dependent effect | 11.4 | 8.2 | 26.9 | 5.1 | O=C1/C(=C/c2ccc(O)c(O)c2)Oc2ccccc21 | 114 | 95 | Dose-dependent effect
22 | 23 | inactive | inactive |  |  |  |  |  | COc1ccc(/C=C2\Oc3ccccc3C2=O)cc1 [4'-METHOXY-AURONE] | 65 | 88 | 

From ChEMBL document CHEMBL3352210, “Aurones as histone deacetylase inhibitors: identification of key features” (Bioorg Med Chem Lett, 2014)
